EBI2 antag: EBI2 receptor antagonists, beta-arrestin recruitment, primary screen, cell-based, luminescence, 7a,25-OHC stimulation, uHTS | hit rate 0.81% among 360,000 | G-protein coupled receptor 183 (Homo sapiens), P32249 | AID 651636, 2012 | 7a,25-OHC stimulated | inhibition, % at 5 µM; in the data active means inhibition above about 38%;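 further: enzyme fragment complementation signal reports receptor beta-arrestin coupling in cells; 0% = agonist plus DMSO wells and 100% = wells without agonist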
MC4R antag cAMP: MC4R antagonists of cAMP signaling, primary screen, cell-based, TR-FRET, antagonist arm of biased-ligand search; inhibition, % at 6.5 µM; Melanocortin receptor 4 (Homo sapiens), P32245; MC4R-expressing cells, MTII-stimulated cAMP, LANCE TR-FRET; hit rate 0.48% among 360,000; AID 540295, 2011;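 active means inhibition above its plate's cutoff, the mean of tested wells on that plate plus 3 SD, cut at about 29% in these data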;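 further: 0% = Melanotan II alone and 100% = Melanotan II plus saturating MCL0020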
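Assay system: U2OS-MC4R stable cell line; Also added: Melanotan II; Technique: Eu-cAMP/anti-cAMP TR-FRET, emission 671 nm; Times: 30-min compound, 1-h challenge, 1-h detection, room temperature.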
HTR2A ag: mouse Htr2a agonists via beta-arrestin recruitment, primary screen, cell-based, luminescence; 5-hydroxytryptamine receptor 2A (Mus musculus), P35363; CHO-K1 mHTR2A beta-arrestin complementation; percent of 30 µM serotonin response; activation, % at 7.6 µM; hit rate 0.66% among 360,000; AID 624169, 2012;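 active means activation above a run cutoff, the mean activation of all tested compounds plus 3 SD, cut at about 14% in these data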;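 further: 0% = plate median of compound wells and 100% = 30 µM serotonin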
MC4R ag barr: MC4R agonists recruiting beta-arrestin, primary screen, cell-based, luminescence, agonist arm of biased-ligand search. U2OS MC4R beta-arrestin complementation; percent of melanotan II response, DMSO zero. activation, % at 8.9 µM. hit rate 0.98% among 360,000. AID 540308, 2011;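 active means activation above a per-plate cutoff, the mean activation of sample wells on that plate plus 3 SD, cut at about 8% in these data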
OPRM1 ag: OPRM1 agonists via beta-arrestin recruitment, confirmation, counter-screen for mouse HTR2A agonist project, cell-based, luminescence, single concentration; activation, % at 9.3 µM; U2OS OPRM1 beta-arrestin PathHunter; DMSO 0%, DAMGO 9.3 µM 100%; hit rate 5.3% among 2,300; AID 624380, 2012; shares compounds with HTR2A ag;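 active means mean activation above the mean of DMSO-only wells plus 3 SD, cut at about 0.5% in these data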
Target sequence (P35372 whole entry, looked up): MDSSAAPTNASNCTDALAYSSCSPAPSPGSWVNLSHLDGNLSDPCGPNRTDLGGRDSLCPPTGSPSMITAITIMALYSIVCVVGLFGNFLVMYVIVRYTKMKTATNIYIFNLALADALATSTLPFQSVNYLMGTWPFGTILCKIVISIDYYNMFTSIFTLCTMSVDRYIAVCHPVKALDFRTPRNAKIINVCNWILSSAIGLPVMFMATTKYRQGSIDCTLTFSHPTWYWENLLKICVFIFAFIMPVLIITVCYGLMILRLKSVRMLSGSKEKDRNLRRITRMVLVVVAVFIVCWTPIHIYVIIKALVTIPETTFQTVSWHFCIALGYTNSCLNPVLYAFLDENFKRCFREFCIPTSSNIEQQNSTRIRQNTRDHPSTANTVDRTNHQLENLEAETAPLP
HTR2A ag conf: mouse HTR2A agonists, beta-arrestin recruitment, confirmation, cell-based, luminescence, CHO-K1 PathHunter, triplicate; shares compounds with HTR2A ag; DMSO 0%, 30 µM serotonin 100%; activation, % at 7.6 µM; hit rate 19% among 2,300; AID 624381, 2012;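 active means mean activation across triplicates above the hit threshold derived in the original primary screen, cut at about 15% in these data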
* hit, by the source's call; . = no result shown. Rows were chosen to be rich in hits. Some 2.8% of all compounds tested hit in one or more screens of this group.

SMILES	EBI2 antag	MC4R antag cAMP	HTR2A ag	MC4R ag barr	OPRM1 ag	HTR2A ag conf
CC(C(=O)Nc1sc2c(c1C#N)CCCCC2)N1C(=O)c2ccccc2C1=O (configuration not stated)	5.3	12.1	24.7*	-0.4	-0.5	-0.7
CCC1(C)CC(CC(=O)O)(c2ccccc2OC)CCO1 (configuration not stated)	-23.6	-5.4	14.7*	-1.0	-0.3	0.9
NC(CCc1ccccc1)c1csc(NC(=O)Nc2cccc(Cl)c2)n1 (configuration not stated)	3.1	11.0	-0.8	6.6	.	.
COc1ccccc1CNC(=O)CSc1nc(-c2ccccc2)cn1N	7.0	10.3	0.7	0.2	.	.
Cc1ccc(C(=O)OCC(=O)NCc2cccc(Cl)c2)cc1S(=O)(=O)N1CCCCC1	7.3	-1.2	16.8*	-4.0	-0.5	-5.8
Cc1ccc(CNS(=O)(=O)c2ccc(Cl)s2)cc1	-13.3	9.6	8.6	4.4	.	.
O=C(NC1(N2CCOCC2)CC1)c1ccc(Cl)cc1	-2.0	-2.6	14.8*	-1.3	-0.6	-1.7
CC(=O)c1ccc(S(=O)(=O)NCCC(=O)OCC(=O)N(Cc2ccccc2)C(C)(C)C)cc1	-7.7	2.4	3.9	0.1	.	.
Cc1cc(C(C)(C)C)c(O)c(C)c1CC1=NCCN1	-5.2	12.9	31.8*	-0.7	-0.7	41.2*
CSCCC(NS(=O)(=O)c1ccc2ccccc2c1)C(=O)OCC(=O)c1ccc(C(C)C)cc1 (configuration not stated)	-9.3	7.6	-2.5	1.5	.	.
Cc1ccc(-c2csc(NC(=O)C3=NN(c4ccccc4)C(=O)CC3)n2)cc1	-7.9	5.1	17.9*	-0.6	-0.3	-0.7
CCn1cc(CN2CCC(C(=O)Nc3ccc(Oc4ccccc4F)cc3)CC2)cn1	-16.6	-9.2	14.6*	-1.4	-0.7	-6.5
Cn1nc(C2CC2)cc1NC(=O)C1(C)CCN1C(=O)CC(c1ccccc1)c1ccccc1 (configuration not stated)	33.5	7.3	-2.2	0.1	.	.
COc1ccc(NC(=O)COC(=O)c2cc(OC)c(OC)c(OC)c2)c([N+](=O)[O-])c1	3.3	5.1	-3.6	-0.8	.	.
O=C(Nc1ccc2oc(-c3cccnc3)nc2c1)c1ccco1	-1.0	3.8	14.6*	1.0	-0.6	-3.4
CC(CCc1ccccc1)NC(=O)CNC(=O)N1CC(=O)Nc2ccccc21 (configuration not stated)	-4.8	3.2	15.1*	3.2	-0.6	-0.4
COc1ccccc1N1CCN(C(=O)COc2ccc(S(=O)(=O)NC(C)C)cc2)CC1	-5.0	7.7	14.7*	1.2	-0.5	-2.3
CCCN1CCN(C(=S)Nc2ccc(S(N)(=O)=O)cc2)CC1	-10.2	-7.6	15.5*	-3.1	-0.5	-0.7
CC1CCN=C(N)S1 (configuration not stated)	4.9	-4.4	15.5*	-0.4	-0.4	-0.3
CC1(C(=O)NS(=O)(=O)c2ccc(F)cc2F)CCN1C(=O)c1ccc(C2CCCCC2)cc1 (configuration not stated)	-1.3	9.7	1.9	-0.6	.	.
CC(C)C(NC(=O)/C(=C\c1ccco1)NC(=O)c1ccco1)C(=O)O (configuration not stated)	-19.1	-5.7	19.1*	-0.9	-0.7	-4.4
Cc1ccccc1S(=O)(=O)N(C)C[C@@H]1OCc2ccccc2-c2c(n(C)c3ccccc23)C(=O)N([C@H](C)CO)C[C@@H]1C	5.6	-1.8	56.3*	3.0	-0.3	3.6
Cc1noc(C)c1S(=O)(=O)Nc1ccc2c(c1)C(=O)N([C@H](C)CO)C[C@H](C)[C@H](CN(C)S(=O)(=O)c1ccc(Cl)cc1)OCCCC[C@@H](C)O2	8.4	.	4.6	.	.	.
O=c1[nH][nH]c2c1[C@H](CCc1cccc(Cl)c1)O[C@H](CCc1ccccc1)C2	-2.6	.	-11.3	.	.	.
O=C(c1ccco1)N1CCN(c2nc3ccsc3c(=O)s2)CC1	-1.6	12.4	42.0*	0.1	-0.7	9.4
